Source: ChEMBL document CHEMBL2040792, “New chromene scaffolds for adenosine A(2A) receptors: synthesis, pharmacology and structure-activity relationships” (Eur J Med Chem, 2012)

Tests used:
[1] = target: T1, Adenosine receptor A1 (Homo sapiens) (UniProt P30542); assay: Displacement of [3H]DPCPX from human adenosine A1 receptor expressed in CHO cells at 10 uM after 60 mins by beta scintillation counting; assay type: cell-based
T1 sequence (whole entry): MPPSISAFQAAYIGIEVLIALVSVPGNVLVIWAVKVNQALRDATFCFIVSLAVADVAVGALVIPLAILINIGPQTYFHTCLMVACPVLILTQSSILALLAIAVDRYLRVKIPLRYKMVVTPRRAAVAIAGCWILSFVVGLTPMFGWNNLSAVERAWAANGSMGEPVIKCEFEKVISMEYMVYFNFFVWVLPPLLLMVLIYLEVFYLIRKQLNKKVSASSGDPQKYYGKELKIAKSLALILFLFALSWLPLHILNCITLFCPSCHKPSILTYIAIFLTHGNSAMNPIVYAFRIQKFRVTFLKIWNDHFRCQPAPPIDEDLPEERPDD
How it was run: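 CHO-A1 membranes (15 µg protein) in Hepes/NaCl/MgCl2 buffer with adenosine deaminase, pH 7.4. Test compound at 10 µM with 2 nM [3H]DPCPX, 60 min at 25 °C, in duplicate. Nonspecific binding with 10 µM (R)-PIA. Percent inhibition read after filtration.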

Adenosine receptor A2a [2] = target: T2, Adenosine receptor A2a (Homo sapiens, UniProt P29274); assay: Displacement of [3H]ZM241385 from human adenosine A2A receptor expressed in human HeLa cells at 10 uM after 30 mins by beta scintillation counting; assay type: cell-based
T2 sequence (P29274 whole entry): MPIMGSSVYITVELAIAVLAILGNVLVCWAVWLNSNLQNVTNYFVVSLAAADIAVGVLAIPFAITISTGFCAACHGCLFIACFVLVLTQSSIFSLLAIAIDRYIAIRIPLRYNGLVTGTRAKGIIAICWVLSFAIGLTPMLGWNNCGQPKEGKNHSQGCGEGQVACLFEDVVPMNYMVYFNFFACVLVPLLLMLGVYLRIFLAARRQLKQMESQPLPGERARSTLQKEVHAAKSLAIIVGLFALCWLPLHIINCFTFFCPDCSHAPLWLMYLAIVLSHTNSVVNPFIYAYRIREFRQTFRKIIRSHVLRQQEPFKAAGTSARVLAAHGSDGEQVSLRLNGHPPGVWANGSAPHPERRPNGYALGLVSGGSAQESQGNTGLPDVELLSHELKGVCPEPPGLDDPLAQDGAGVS
How it was run: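 Single-point screen at 10 µM on HeLa-A2A membranes (10 µg protein), Tris/EDTA/MgCl2 buffer with adenosine deaminase, pH 7.4. 3 nM [3H]ZM241385, 30 min at 25 °C, in duplicate. Nonspecific binding with 50 µM NECA. Percent inhibition.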

[3] = target: T3, Adenosine receptor A2b (Homo sapiens) (UniProt P29275); assay: Displacement of [3H]DPCPX from human adenosine A2B receptor expressed in HEK293 cells at 10 uM after 30 mins by beta scintillation counting; assay type: cell-based
T3 sequence (whole entry): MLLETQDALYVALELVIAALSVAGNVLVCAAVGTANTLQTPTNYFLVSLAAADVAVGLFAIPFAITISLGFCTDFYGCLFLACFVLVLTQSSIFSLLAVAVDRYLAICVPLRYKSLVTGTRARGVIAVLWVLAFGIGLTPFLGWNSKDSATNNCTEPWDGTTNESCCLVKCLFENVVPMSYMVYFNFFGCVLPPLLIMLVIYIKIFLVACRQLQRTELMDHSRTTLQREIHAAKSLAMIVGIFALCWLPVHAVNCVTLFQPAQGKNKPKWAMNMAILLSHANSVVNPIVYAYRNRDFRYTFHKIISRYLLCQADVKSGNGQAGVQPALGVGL
How it was run: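 Percent inhibition at 10 µM in HEK-293-A2B membranes (18 µg protein), pH 6.5 Tris buffer with benzamidine, bacitracin and adenosine deaminase. 35 nM [3H]DPCPX, 30 min at 25 °C, in duplicate. Nonspecific binding with 400 µM NECA.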

[4] = target: T4, Adenosine receptor A3 (Homo sapiens) (UniProt P0DMS8); assay: Displacement of [3H]NECA from human adenosine A3 receptor expressed in human HeLa cells at 10 uM after 180 mins by beta scintillation counting; assay type: cell-based
T4 sequence (whole entry): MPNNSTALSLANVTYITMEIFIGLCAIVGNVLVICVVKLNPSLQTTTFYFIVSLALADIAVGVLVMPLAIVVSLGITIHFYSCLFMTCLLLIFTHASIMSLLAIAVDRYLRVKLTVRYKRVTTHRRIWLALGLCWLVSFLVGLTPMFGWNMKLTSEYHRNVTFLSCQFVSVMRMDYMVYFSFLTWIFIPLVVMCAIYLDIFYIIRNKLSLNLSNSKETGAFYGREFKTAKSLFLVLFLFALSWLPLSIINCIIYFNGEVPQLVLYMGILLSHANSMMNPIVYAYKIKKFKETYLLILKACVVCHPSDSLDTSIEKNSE
How it was run: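 HeLa-A3 membranes (90 µg protein) in 50 mM Tris-HCl, 1 mM EDTA, 5 mM MgCl2, 2 UI/mL adenosine deaminase, pH 7.4. Test compound at 10 µM with 30 nM [3H]NECA, 180 min at 25 °C, in triplicate. Nonspecific binding with 100 µM (R)-PIA. Percent inhibition read after GF/B filtration.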

Adenosine receptor A2a [5] = target: T2, Adenosine receptor A2a; assay: Displacement of [3H]ZM241385 from human adenosine A2A receptor expressed in human HeLa cells after 30 mins by beta scintillation counting; assay type: cell-based
How it was run: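 HeLa-A2A membranes (10 µg protein) in 50 mM Tris-HCl, 1 mM EDTA, 10 mM MgCl2, 2 UI/mL adenosine deaminase, pH 7.4, with 3 nM [3H]ZM241385. Nonspecific binding with 50 µM NECA. Incubated 30 min at 25 °C, in duplicate. Six concentrations (10 nM-100 µM); IC50 by nonlinear regression, converted to Ki by Cheng-Prusoff.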

Adenosine receptor A2a [6] = target: T2, Adenosine receptor A2a; assay: Antagonist activity at human adenosine A2A receptor expressed in CHO cells assessed as inhibition of NECA-induced cAMP accumulation incubated for 15 mins prior to NECA-induction measured after 15 mins by enzyme immunoassay relative to control; assay type: functional, cell-based
How it was run: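 Stably transfected CHO cells grown with dialyzed FBS, washed in DMEM F-12 with 25 mM HEPES pH 7.4 and 30 μM rolipram. Antagonist preincubated 15 min, then NECA (0.1 nM-1 mM) added for a further 15 min. cAMP measured by enzyme immunoassay. NECA curves fitted to a sigmoidal equation; pKB derived from the EC50 shift at one antagonist concentration.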

Adenosine receptor A2b = target: T5, Adenosine receptor A2b (Homo sapiens, UniProt P29275); assay: Displacement of [3H]DPCPX from human adenosine A2B receptor expressed in HEK293 cells after 30 mins by beta scintillation counting; assay type: cell-based
T5 sequence (P29275 whole entry): T3 sequence (whole entry)
How it was run: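 HEK-293-A2B membranes (18 µg protein) in 50 mM Tris-HCl, 1 mM EDTA, 10 mM MgCl2, 0.1 mM benzamidine, 10 µg/mL bacitracin, 2 UI/mL adenosine deaminase, pH 6.5, with 35 nM [3H]DPCPX. Nonspecific binding with 400 µM NECA. Incubated 30 min at 25 °C, in duplicate. Six concentrations (10 nM-100 µM); IC50 by nonlinear regression, Ki by Cheng-Prusoff.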

Structure (SMILES)	inhibition [1] [%]	inhibition (Adenosine receptor A2a [2]) [%]	inhibition [3] [%]	inhibition [4] [%]	Ki (Adenosine receptor A2a [5]) [nM]	pKb (Adenosine receptor A2a [6])	Ki (Adenosine receptor A2b) [nM]
COc1cccc2c1OC(C)(O)C(C(C)=O)=C2 (configuration not stated)	6	10	24	30			
COc1cccc2cc(C(=O)NCC(O)CO)c(=O)oc12 (configuration not stated)	14	7	25	1			
CCOC(CNC(=O)c1cc2cccc(OC)c2oc1=N)OCC	40	> 70	51	15	1580		
COc1cc(Br)cc2cc(C(=O)NCCCO)c(=N)oc12	31	16	30	23			
O=C(NCCCO)c1cc2ccccc2oc1=O	24	10	19	6			
N=c1oc2ccc(Br)cc2cc1C(=O)NCCCO	32	14	25	17			
COc1ccc(-n2cnc(C#N)c2NC(=O)c2cc3cccc(OC)c3oc2=N)cc1	37	58	5	42			
COCCNC(=O)c1cc2cc(Cl)ccc2oc1=N	17	10	9	13			
COc1cccc2cc(C(=O)NCCCOCCCCOCCCNC(=O)c3cc4cccc(OC)c4oc3=N)c(=N)oc12	30	> 70	44	23	398	6.36	
COc1cccc2cc(C(=O)Nc3c(C#N)ncn3-c3ccccc3)c(=N)oc12	33	> 70	9	40	1000		
O=C(NCCCN1CCN(CCCNC(=O)c2cc3ccccc3oc2=O)CC1)c1cc2ccccc2oc1=O	9	1	22	15			
CCC(CO)NC(=O)c1cc2cc(Cl)ccc2oc1=N (configuration not stated)	7	15	9	0			
COc1cccc2cc(C(=O)N[C@@H](CO)C(=O)O)c(=O)oc12	12	6	24	3			
N=c1oc2ccc(Br)cc2cc1C(=O)NC1CCCCC1	5	1	10	8			
O=C(NC1CCCC1)c1cc2ccccc2oc1=O	16	1	18	20			
COc1cccc2cc(C(=O)NCC(=O)O)c(=O)oc12	27	13	35	15			
COCCNC(=O)c1cc2cccc(OC)c2oc1=O	45	65	18	0			
COc1cccc2cc(C(=O)NCCO)c(=N)oc12	47	> 70	65	23	1000		

Structure (SMILES)	inhibition [1] [%]	inhibition (Adenosine receptor A2a [2]) [%]	inhibition [3] [%]	inhibition [4] [%]	Ki (Adenosine receptor A2a [5]) [nM]	pKb (Adenosine receptor A2a [6])	Ki (Adenosine receptor A2b) [nM]
O=C(O)CNC(=O)c1cc2ccccc2oc1=O	1	2	9	0			
COc1cccc2cc(C(=O)NCCCNC(=O)c3cc4cccc(OC)c4oc3=N)c(=N)oc12	31	> 70	> 70	11	398		10000
O=C(NCC(O)CO)c1cc2cccc(O)c2oc1=O (configuration not stated)	4	11	29	22			
CCC(CO)NC(=O)c1cc2cc(Br)ccc2oc1=N (configuration not stated)	20	3	4	24			
COc1cccc2cc(C(=O)NCC(O)c3ccccc3)c(=N)oc12 (configuration not stated)	55	> 70	> 70	8	501		1000
N=c1oc2ccc(Br)cc2cc1C(=O)NC1CCCC1	17	5	28	0			
COc1cccc2cc(C(=O)NCCCCCO)c(=N)oc12	44	> 70	> 70	13	1000		1260
COc1cccc2cc(C(C)=O)c(=O)oc12	10	1	15	1			
O=C(NCCCO)c1cc2cccc(O)c2oc1=O	18	1	24	8			
N=c1oc2ccc(Br)cc2cc1C(=O)NCC(O)CO (configuration not stated)	11	8	4	10			
COc1cccc2cc(C(=O)NCCO)c(=O)oc12	12	1	7	1			
COc1cccc2cc(C(=O)Nc3c(C#N)ncn3-c3ccc(C#N)cc3)c(=N)oc12	18	41	10	1			
O=C(NCC(O)CO)c1cc2cc(Cl)ccc2oc1=O (configuration not stated)	21	2	23	1			
COc1cccc2cc(C(=O)NC(CO)(CO)CO)c(=N)oc12	19	24	28	18			
CCC(CO)NC(=O)c1cc2cccc(OC)c2oc1=N (configuration not stated)	24	66	39	6			
N=c1oc2ccc(Br)cc2cc1C(=O)NCCO	26	6	15	0			
COc1cccc2cc(C(=O)NCCCO)c(=N)oc12	47	> 70	42	1	631		
